High-throughput results as filed in PubChem BioAssay.
miR122 inh = miR-122 Renilla sensor signal increase in Huh7, primary screen, miR-122 inhibitor project, cell-based, single point, plate reader | Huh7 miR-122 Renilla luciferase sensor, 48 h; neutral wells = 0, positive control = 100 | activation (reporter increase), % at 12.5 µM | 0.3% of 340,000 active | AID 602342, 2012;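 active means mean replicate activation score at least 90 and every replicate individually at or above 90; inconclusive means only one of the two criteria met; inactive means neither criterion met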;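 further: higher luciferase means less miR-122 activity so hits act as miR-122 inhibitors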
INS-1E GSIS act = GLuc luminescence reporter in INS-1E cells, primary screen for activators of glucose-dependent secretion of insulin. 0.61% of 370,000 active. activation, % at 16.6 µM. INS-1E GLuc reporter insulin secretion, 2-3 h;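 active means lowest replicate activation of at least 40%, so every replicate reaches that level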;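 further: 0% = median of neutral control wells and 100% = median of IBMX positive control wells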
dFosB activator = activators of delta FosB homodimer, primary screen, biochemical, fluorescence polarization, TAMRA-CDK5 oligo, single point; 0.99% of 340,000 active; purified delta FosB; percent of positive-control signal above neutral wells; AID 493131, 2011; activation, % at 25 µM;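 active means mean activation above about 17%, with every replicate also reaching it, limit read from the data, passing the limit was not always enough; inconclusive means only one of the two conditions met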
Rtt109 Vps75 = inhibitors of C. albicans Rtt109/Vps75 HAT, primary screen, biochemical, ThioGlo CoA-SH fluorescence, plate reader | 0.16% of 330,000 active | purified Rtt109/Vps75, 4 h | inhibition, % at 34.9 µM | AID 540336, 2011;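 active means inhibition of at least 50% in every replicate; inconclusive means best replicate reaches 50% inhibition but some replicates fall short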
Target sequence (Q5AAJ8 whole entry, looked up): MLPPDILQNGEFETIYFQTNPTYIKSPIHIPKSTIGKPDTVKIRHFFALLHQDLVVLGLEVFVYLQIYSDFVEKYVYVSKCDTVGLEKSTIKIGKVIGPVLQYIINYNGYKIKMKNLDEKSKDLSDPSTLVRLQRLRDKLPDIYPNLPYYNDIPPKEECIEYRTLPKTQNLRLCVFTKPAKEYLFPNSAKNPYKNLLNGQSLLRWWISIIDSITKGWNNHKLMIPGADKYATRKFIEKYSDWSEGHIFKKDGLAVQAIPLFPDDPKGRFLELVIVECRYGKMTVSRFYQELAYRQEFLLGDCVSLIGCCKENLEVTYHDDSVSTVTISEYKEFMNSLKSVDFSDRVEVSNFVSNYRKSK
Env fusion inh = inhibitors of HIV-1 Env-driven cell-cell fusion, primary screen, HeLa-JRFL effector, CEM21 target cells, luciferase; inhibition, % at 12.3 µM; 1.1% of 360,000 active; AID 651610, 2012;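 active means mean replicate inhibition score of at least 50 and every replicate individually at or above 50; inconclusive means only one of the two criteria met; inactive means mean below 50 and not all replicates reaching 50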;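 further: 0% = plate neutral controls and 100% = maraviroc near 300 nM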
Cneo AK release = Cryptococcus neoformans cell lysis inducers, primary screen, AK release luminescence, single concentration. C. neoformans lysis, adenylate kinase release luminescence, 4 h; normalised: neutral wells 0, clomiphene wells 100. lysis activity, % at 15 µM. 0.2% of 360,000 active;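 active means mean lysis activity across replicates of at least 80%, whatever share of replicates individually reach that level; inactive means mean lysis activity below 80%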
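Test system: log-phase Cryptococcus neoformans yeast cells; Quantity: yeast cell density of 5 × 10^6 cells/mL; Buffer or medium: YPD; Doses: single compound concentration per well; Timing: 4 h at 37 °C static, read 1 h later; Measured by: AK luminescence; Read-out basis: lysis from increased AK signal; Control set: Clomiphene as positive control.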
* hit, by the source's call; [ ] = dose if it differs, or a comment. Only some compounds are listed: those with a hit (about 2.4% of all), similar ones and a draw of the others.

What do the screens show for `CC(=O)N(C)C[C@@H]1Oc2cc(C#Cc3ccccc3)ccc2S(=O)(=O)N([C@@H](C)CO)C[C@@H]1C`?
miR122 inh: 7[16.7 µM]; INS-1E GSIS act: -15; Env fusion inh: 8[16.7 µM]; Cneo AK release: 2

How did Cc1ccc(-c2nnc(NCc3nc4ccccc4[nH]3)c3ccccc23)cc1S(=O)(=O)N(C)C do in these assays?
miR122 inh: -2; INS-1E GSIS act: -5; dFosB activator: inconclusive; Rtt109 Vps75: 1; Cneo AK release: -3

Results for CC1CC(C)CN(C(=O)c2ccc(NC(=O)c3ccc(=O)[nH]c3)cc2)C1 (configuration not stated) ?
miR122 inh: 1; INS-1E GSIS act: -2; dFosB activator: -5; Rtt109 Vps75: -6; Env fusion inh: 10; Cneo AK release: -4

How did COc1ccccc1C(OC(=O)c1cccs1)C(=O)NCC1CCCO1 (configuration not stated) do in these assays?
miR122 inh: -2; INS-1E GSIS act: 57*; dFosB activator: 3; Rtt109 Vps75: 4; Env fusion inh: -35; Cneo AK release: 0

Results for O=C(O)c1ccc(Cn2cnc3scc(-c4ccccc4)c3c2=O)cc1 ?
miR122 inh: -11; INS-1E GSIS act: 37; dFosB activator: -6; Rtt109 Vps75: -9; Env fusion inh: -2; Cneo AK release: -1

How did CN1CCN(C(=O)C[C@@H]2CC[C@H]3[C@@H](COC[C@H](O)CN3CC3CCCCC3)O2)CC1 do in these assays?
miR122 inh: -1[16.7 µM]; Cneo AK release: 1

How did CC1CN(c2nc3ccccc3nc2C(C#N)C(=O)OC2CCCCC2)CC(C)O1 (configuration not stated) do in these assays?
miR122 inh: 2; dFosB activator: 4; Rtt109 Vps75: -11; Env fusion inh: 59*; Cneo AK release: 0

How did C[C@@H]1CN([C@@H](C)CO)C(=O)c2cc(NS(C)(=O)=O)ccc2O[C@@H](C)CCCCO[C@@H]1CN(C)C(=O)CCCN(C)C do in these assays?
miR122 inh: 5[16.7 µM]; Env fusion inh: 10[16.7 µM]

Results for CN(C)C(=O)C[C@@H]1CC[C@@H]2[C@H](COC[C@H](O)CN2S(=O)(=O)c2ccccc2)O1 ?
miR122 inh: -5[16.7 µM]; INS-1E GSIS act: 1; Cneo AK release: 6

Results for CC=Cc1ccc2n(c1=O)C[C@@H]1[C@@H](CO)[C@H](C(=O)NCCC)[C@H]2N1C(=O)c1ccncc1 (mixture of isomers) ?
INS-1E GSIS act: 9

How did C=CC(=O)Nc1cccc(N(C)c2ccnc(Nc3ccc(N4CCN(C)CC4)cc3)n2)c1 do in these assays?
dFosB activator: 46*; Rtt109 Vps75: inconclusive; Cneo AK release: -4

How did CCCNC(=O)c1cc2c(c(-c3cccc(-c4cccc(OC)c4)c3)n1)[C@H](CCO)N([S@@](=O)C(C)(C)C)C2 do in these assays?
INS-1E GSIS act: -20; Env fusion inh: 12[16.7 µM]; Cneo AK release: 12

What do the screens show for `O=C(CSc1nc2ccccc2n1S(=O)(=O)c1cccc([N+](=O)[O-])c1)NCCc1ccccc1`?
INS-1E GSIS act: 9; dFosB activator: -6; Rtt109 Vps75: 28; Env fusion inh: 73*

What do the screens show for `COc1ccc(NC(=O)Nc2ccc3c(c2)C(=O)N([C@H](C)CO)C[C@H](C)[C@@H](CN(C)C(=O)Nc2ccc(C(F)(F)F)cc2)OCCCC[C@H](C)O3)cc1`?
miR122 inh: -5[16.7 µM]; INS-1E GSIS act: 4; Env fusion inh: 27[16.7 µM]; Cneo AK release: -1

Results for O=C1CCC(=O)N1c1ccc(-c2nc3ccccc3s2)cc1 ?
miR122 inh: 3; INS-1E GSIS act: 7; dFosB activator: 2; Rtt109 Vps75: 52*; Env fusion inh: -124; Cneo AK release: -8

What do the screens show for `Cc1cccc(C)c1NC(=O)N1CCN(c2nc3ccccc3s2)CC1`?
miR122 inh: -4; dFosB activator: 0; Rtt109 Vps75: -4; Env fusion inh: 72*; Cneo AK release: -1

Results for CCOc1ccccc1CN1[C@@H](c2ccc(OC)cc2)CC(C(=O)OC)(C(=O)OC)[C@H]1c1ccccc1 ?
INS-1E GSIS act: 29; Env fusion inh: 61*

How did CCOC(=O)c1ccc(NC(=O)c2nc[nH]c2C(=O)NCCNC(=O)c2[nH]cnc2C(=O)Nc2ccc(C(=O)OCC)cc2)cc1 do in these assays?
miR122 inh: -6; INS-1E GSIS act: 14; dFosB activator: -2; Rtt109 Vps75: 2; Env fusion inh: 82*; Cneo AK release: -1

How did COc1ccc(-c2c(C#Cc3ccsc3)c3cc(-c4ccc5[nH]ccc5c4)ccc3n2C)cc1 do in these assays?
miR122 inh: 17; INS-1E GSIS act: -7; dFosB activator: 17*; Rtt109 Vps75: -2; Env fusion inh: 0; Cneo AK release: -2

Results for COc1cc2nc(Nc3ccc(C)c(C)c3)nc(N)c2cc1OC ?
INS-1E GSIS act: 22; dFosB activator: 105*; Rtt109 Vps75: 1; Env fusion inh: -12; Cneo AK release: 8

How did CC(NC(=O)CCc1nnc(C2(c3ccc(Cl)cc3)CCC2)o1)C1CC1 (configuration not stated) do in these assays?
INS-1E GSIS act: 0; dFosB activator: -7; Rtt109 Vps75: 0; Env fusion inh: -11

Results for C[C@@H]1CN([C@@H](C)CO)C(=O)Cc2cc(NC(=O)Nc3cccc4ccccc34)ccc2O[C@@H]1CN(C)C(=O)Nc1ccccc1 ?
miR122 inh: 23[16.7 µM]; INS-1E GSIS act: -3; Cneo AK release: -1

Results for O=C(C[C@H]1CC[C@@H](NC(=O)C2CCC2)[C@H](CO)O1)NC1CCC1 ?
miR122 inh: 22[16.7 µM]; INS-1E GSIS act: 7; Env fusion inh: 10[16.7 µM]; Cneo AK release: -13

What do the screens show for `CCCc1c(-c2ccc(OC)cc2)ncn1CCc1ccccc1OC`?
INS-1E GSIS act: -37; Env fusion inh: 13

How did O=C(C[C@H]1CC[C@@H](NC(=O)C2CCC2)[C@@H](CO)O1)NCCCN1CCOCC1 do in these assays?
INS-1E GSIS act: -1; Env fusion inh: 8[16.7 µM]; Cneo AK release: -3

What do the screens show for `CCOc1ccc(N2CC(C(=O)Nc3ccc(S(=O)(=O)N4CCCCC4)cc3)CC2=O)cc1` (configuration not stated)?
INS-1E GSIS act: -12; dFosB activator: -15; Rtt109 Vps75: -5; Env fusion inh: 67*; Cneo AK release: -2

What do the screens show for `CC(C)C[C@H]1COCn2nncc2CC[C@@H](Cc2ccccc2)C(=O)N1`?
INS-1E GSIS act: -2; Env fusion inh: 66*[16.7 µM]; Cneo AK release: 3
